In publication PMC7473156 (European Journal of Medicinal Chemistry, 2020):
“Also recorded” adds a separate entry of the source.

Legend:
[1] = system: HepG2 cells; assay: Cell death of HepG2 cells stably transfected with CYP3A4-EGFP or empty vector; format: cell-based, human; details: 15 μM, 24 h; for cell death of HepG2 cells: influence of cellular CYP3A4 overexpression: CYP3A4-EGFP versus vector
In short: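 HepG2 cells were lipofected with pcDNA3-CYP3A4-EGFP or pcDNA3-EGFP and kept in G418 (0.5 mg/mL) for four weeks; plasmid presence was confirmed by PCR. Cells were seeded at 0.1 × 10^6 per well, adhered overnight, then exposed to 15 μM for 24 h. Propidium iodide (5 μg/mL in PBS) staining was read by flow cytometry without FSC/SSC gating. Specific cell death was calculated against control. Mean ± SEM, three independent experiments.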

[2] = system: VCR-R CEM cells; assay: Western blot analysis of VCR-R CEM cell lysates; format: cell-based, human; details: 5 μM, 24 h
In short: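 VCR-R CEM cells were seeded at 2 × 10^6 per well 4 h before treatment with DMSO or 5 μM compound for 24 h. Lysates were made in RIPA, separated by SDS-PAGE and transferred to PVDF. Blots were probed for p-Akt (Ser473), total Akt, PARP, Bcl-xL and Mcl-1 (1:1000) and detected by chemiluminescence, with stain-free total protein as loading control.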

[3] = system: VCR-R CEM cells; assay: Mitochondrial membrane potential; format: cell-based, human; details: 24 h
In short: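 VCR-R CEM cells were seeded at 0.125 × 10^6 per well 4 h before 24 h exposure to 5 μM compound or DMSO. JC-1 (1 μg/mL) was applied for 1 h before harvest, with elacridar (5 μM) present […]. Cells were washed, resuspended in PBS and read by flow cytometry as the red/green fluorescence shift.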

[4] = system: HepaRG™ cells; assay: Toxicity to differentiated HepaRG cells without transfection; format: cell-based, human; details: 24 h, compared with tetrandrine; for cell viability of HepaRG cells: 10 μM; for toxicity to HepaRG cells (cell viability): 20 μM
In short: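 HepaRG cells were differentiated in Williams' E with GlutaMAX and Maintenance/Metabolism supplement, then exposed to compound for 24 h. Viability was read by CellTiter-Blue and normalised to vehicle control. Mean ± SEM, three independent experiments.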

[5] = system: CYP3A4 overexpressing HepaRG™ cells; format: cell-based, human; details: 10 μM, 24 h
In short: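 HepaRG cells were differentiated in Maintenance/Metabolism medium, then lipofected with pcDNA3-CYP3A4-EGFP or pcDNA3-EGFP 16 h before treatment. Exposure was 10 μM for 24 h. Cell death was read by propidium iodide staining (5 μg/mL in PBS) and flow cytometry, with no FSC/SSC gating. Specific cell death was calculated against control. Mean ± SEM, three independent experiments.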

[6] = system: human umbilical vein endothelial cells (HUVECs); assay: HUVEC viability; format: cell-based; details: 10 μM, 24 h, compared with tetrandrine
In short: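 HUVECs were cultured in ECGM with 10% FCS and antibiotics/antimycotic, for at most six passages. They were seeded at […], adhered overnight, then exposed to 1, 5 or 10 μM for 24 h. Viability was read by CellTiter-Blue, with fluorescence normalised to vehicle. Mean ± SEM, three independent experiments.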

[7] = system: HepG2 cells; assay: Western blot analysis of HepG2 cells; format: cell-based, human; details: 5 μM, 48 h
In short: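 HepG2 cells were seeded at 0.5 × 10^6 per well, adhered overnight, then treated with DMSO or 5 μM compound for 24 or 48 h. Cells were lysed in RIPA, run on SDS-PAGE and transferred to PVDF. Blots were probed with p-Akt (Ser473), total Akt, PARP, Bcl-xL and Mcl-1 antibodies (1:1000) and detected by chemiluminescence, with stain-free total protein as loading control.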

[8] = target: P-gp (Homo sapiens, UniProt P08183); assay: Calcein-AM retention assay in P-gp overexpressing VCR-R CEM cells; format: cell-based; details: 0.1 and 1 μM
Sequence of P-gp (P08183 whole entry): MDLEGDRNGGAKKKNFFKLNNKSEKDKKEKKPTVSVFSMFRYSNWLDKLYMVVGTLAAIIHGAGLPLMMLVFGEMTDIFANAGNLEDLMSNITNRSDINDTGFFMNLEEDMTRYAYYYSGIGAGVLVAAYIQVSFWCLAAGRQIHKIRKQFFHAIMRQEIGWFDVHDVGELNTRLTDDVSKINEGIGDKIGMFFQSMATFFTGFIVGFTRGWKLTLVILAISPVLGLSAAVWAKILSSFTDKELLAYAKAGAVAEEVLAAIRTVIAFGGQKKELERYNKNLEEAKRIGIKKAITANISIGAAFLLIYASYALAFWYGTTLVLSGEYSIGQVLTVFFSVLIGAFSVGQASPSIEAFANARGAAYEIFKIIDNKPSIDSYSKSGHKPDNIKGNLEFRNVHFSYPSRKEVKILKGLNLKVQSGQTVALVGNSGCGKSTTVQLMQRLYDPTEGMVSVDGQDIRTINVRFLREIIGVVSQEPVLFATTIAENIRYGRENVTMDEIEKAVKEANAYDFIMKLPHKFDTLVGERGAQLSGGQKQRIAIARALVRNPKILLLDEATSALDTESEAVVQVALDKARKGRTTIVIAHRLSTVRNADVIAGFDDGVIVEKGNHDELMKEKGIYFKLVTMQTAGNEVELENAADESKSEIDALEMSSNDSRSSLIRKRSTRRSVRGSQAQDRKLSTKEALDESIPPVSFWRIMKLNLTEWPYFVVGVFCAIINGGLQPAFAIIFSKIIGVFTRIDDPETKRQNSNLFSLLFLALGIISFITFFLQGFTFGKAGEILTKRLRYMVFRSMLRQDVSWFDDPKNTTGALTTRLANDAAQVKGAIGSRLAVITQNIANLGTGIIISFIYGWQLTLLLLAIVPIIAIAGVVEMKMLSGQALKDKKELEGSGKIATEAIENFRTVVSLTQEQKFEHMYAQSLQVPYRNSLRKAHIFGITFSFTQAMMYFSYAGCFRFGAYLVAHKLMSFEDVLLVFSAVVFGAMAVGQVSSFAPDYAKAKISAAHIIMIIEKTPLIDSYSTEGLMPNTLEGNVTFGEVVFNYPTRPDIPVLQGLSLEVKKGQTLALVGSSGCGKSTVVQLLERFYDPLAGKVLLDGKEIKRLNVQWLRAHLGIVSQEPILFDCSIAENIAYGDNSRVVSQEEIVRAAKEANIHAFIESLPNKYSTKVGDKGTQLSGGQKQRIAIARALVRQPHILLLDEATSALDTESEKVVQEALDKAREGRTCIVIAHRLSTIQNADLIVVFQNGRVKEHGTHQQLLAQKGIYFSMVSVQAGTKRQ
In short: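 VCR-R CEM cells were loaded with calcein-AM (200 nM) plus test compound (0.1 or 1 μM) for 30 min at 37 °C. After a wash, they were kept without calcein-AM for a further 60 min at 37 °C, then analysed by flow cytometry. Geometric mean fluorescence intensity was normalised to the calcein-AM-only control.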

[9] = system: VCR-R CEM cells; assay: Apoptosis assay in combination with vincristine; format: cell-based, human; details: 1 μM compound with varying doses of VCR, 48 h
[10] = system: VCR-R CEM cells; assay: Cell proliferation assay; format: cell-based, human; details: 48 h, relative proliferation at 10 μM and IC50
In short: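 VCR-R CEM cells (RPMI 1640, 10% FCS) were seeded at 0.02 × 10^6 per well and rested 4 h. Metabolic activity read at that point served as the zero value. Compound exposure was 48 h, with CellTiter-Blue added 2 h before the end and fluorescence read at 590 nm. IC50 was obtained by nonlinear regression; relative proliferation was also taken at 10 μM.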

[11] = system: peripheral blood mononuclear cells (PBMCs); assay: PBMC cell death; format: cell-based, human; details: 5 and 10 μM, 48 h, compared with RMS3 and RMS5
In short: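 PBMCs were isolated from anticoagulated healthy-donor blood on a Ficoll density gradient and kept in RPMI 1640 with 20% FCS and penicillin/streptomycin. Treatment started 4 h after seeding and lasted 48 h. Cells were stained with propidium iodide (5 μg/mL in PBS) and read by flow cytometry, with debris excluded and PI-positive cells counted.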

SMILES | cytotoxicity against HepG2 cells in comparison to tetrandrine [1] | PARP cleavage [2] | mitochondrial membrane potential ΔΨm (JC-1 shift towards green fluorescence) [3] | toxicity to HepaRG cells (cell viability) [4] | further results
COc1cc2c3cc1Oc1c(OC)c(OC)cc4c1C(Cc1cccc(c1)Oc1ccc(cc1)CC3N(C)CC2)N(C)CC4 (racemic) [RMS1, (±)-12-Desmethoxytetrandrine and –isotetrandrine] | generally increased cytotoxicities | detected | no such an effect | – | –
COc1cc2c3cc1Oc1c(OC)c(OC)cc4c1C(Cc1cccc(c1)Oc1ccc(cc1)CC3N(C)CC2)N(C)CC4 (racemic) [RMS2, (±)-12-Desmethoxytetrandrine and –isotetrandrine] | generally increased cytotoxicities | – | – | significantly more toxic to HepaRG™ cells than tetrandrine | cell viability of HepaRG cells [4]: strongly decreased cell viability; cell death of CYP3A4 overexpressing HepaRG cells versus empty vector [5]: strongest effect on cell viability
COc1cc2c3cc1Oc1c(OC)c(OC)cc4c1C(Cc1ccc(OC(F)(F)F)c(c1)Oc1ccc(cc1)CC3N(C)CC2)N(C)CC4 (racemic) [RMS3, (±)-12-Desmethoxy-12-trifluoromethoxytetrandrine and –isotetrandrine] | generally increased cytotoxicities; also recorded: strongly increased cytotoxicites | detected | – | – | viability of HUVECs [6]: slightly stronger effect on the viability of HUVECs than tetrandrine
COc1cc2c3cc1Oc1c(OC)c(OC)cc4c1C(Cc1ccc(OC(F)(F)F)c(c1)Oc1ccc(cc1)CC3N(C)CC2)N(C)CC4 (racemic) [RMS4, (±)-12-Desmethoxy-12-trifluoromethoxytetrandrine and –isotetrandrine] | generally increased cytotoxicities | detected | – | significantly more toxic to HepaRG™ cells than tetrandrine | cell viability of HepaRG cells [4]: slightly; p-Akt levels [7]: reduced
COc1cc2c3cc1Oc1c(OC)c(OC)cc4c1C(Cc1cc(cs1)Oc1ccc(cc1)CC3N(C)CC2)N(C)CC4 (racemic) [RMS5, (±)-Ring C thiophene analogues of tetrandrine and –isotetrandrine] | generally increased cytotoxicities; also recorded: strongly increased cytotoxicites | – | – | – | expression of Bcl-XL and Mcl-1 [7]: slightly diminished; p-Akt levels [7]: reduced
COc1cc2c3cc1Oc1c(OC)c(OC)cc4c1C(Cc1cc(cs1)Oc1ccc(cc1)CC3N(C)CC2)N(C)CC4 (racemic) [RMS6, (±)-Ring C thiophene analogues of tetrandrine and –isotetrandrine] | – | – | no such an effect | significantly less toxic than tetrandrine | prevention of efflux of calcein-AM (P-gp inhibition) [8]: inhibition of P-gp; sensitization of VCR-R CEM cells to vincristine (apoptosis) [9]: successfully sensitized VCR-R CEM cells to VCR; inhibition of proliferation of VCR-R CEM cells [10]: nearly inactive; also recorded: no direct effect on proliferation
COc1cc2c3cc1Oc1c(OC)c(OC)cc4c1C(Cc1ccc(Cl)c(c1)Oc1ccc(cc1)CC3N(C)CC2)N(C)CC4 (racemic) [RMS7, (±)-12-Desmethoxy-12-chlorotetrandrine and –isotetrandrine] | generally increased cytotoxicities | – | no such an effect | – | –
COc1cc2c3cc1Oc1c(OC)c(OC)cc4c1C(Cc1ccc(Cl)c(c1)Oc1ccc(cc1)CC3N(C)CC2)N(C)CC4 (racemic) [RMS8, (±)-12-Desmethoxy-12-chlorotetrandrine and –isotetrandrine] | generally increased cytotoxicities | detected | – | significantly more toxic to HepaRG™ cells than tetrandrine | cell viability of HepaRG cells [4]: slightly; sensitization of VCR-R CEM cells to vincristine (apoptosis) [9]: most potent analogue as it significantly increased apoptosis at 0.01 μM VCR
COc1cc2c3cc1Oc1c(OC)c(OC)cc4c1C(CCCCOc1ccc(cc1)CC3N(C)CC2)N(C)CC4 (racemic) [RMS9, (±)-Ring C propylidene analogues of tetrandrine and –isotetrandrine] | – | – | no such an effect | significantly less toxic than tetrandrine | prevention of efflux of calcein-AM (P-gp inhibition) [8]: strongly reduces it; sensitization of VCR-R CEM cells to vincristine (apoptosis) [9]: all but RMS9 and RMS10 were able to sensitize; inhibition of proliferation of VCR-R CEM cells [10]: nearly inactive
COc1cc2c3cc1Oc1c(OC)c(OC)cc4c1[C@@H](Cc1ccc(O)c(c1)Oc1ccc(cc1)C[C@@H]3N(C)CC2)N(C)CC4 [berbamine, reference compound] | – | – | – | – | cell death of HepG2 cells: influence of cellular CYP3A4 overexpression [1]: not significantly increased
COc1cc2c(cc1OC)[C@@H](Cc1ccc(Oc3cc(C[C@@H]4c5cc(OC)c(OC)cc5CCN4C)ccc3O)cc1)N(C)CC2 [dauricine, reference compound] | – | – | – | – | cell death of HepG2 cells: influence of cellular CYP3A4 overexpression [1]: not significantly increased
COc1ccc2cc1Oc1ccc(cc1)C[C@H]1c3cc(c(OC)cc3CCN1C)Oc1c(OC)c(OC)cc3c1[C@H](C2)N(C)CC3 [tetrandrine, reference compound] | – | – | no such an effect | – | percentage of dead PBMCs [11]: highest percentage of dead PBMCs
